# Source: paper PMC9393086 (Thrombosis and Haemostasis, 2022)
# Legend:
# [1] = system: washed human platelets; assay: Light transmission platelet aggregation; format: cell-based; conditions: for effect on platelet aggregation induced by 10 µM katacine: pretreatment 5 min, PRT-060318 1 µM, PP2 20 µM
# In short: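 Platelets came from citrated blood of healthy donors free of antiplatelet drugs for 14 days. They were washed from PRP with 0.2 µg/mL prostacyclin, resuspended in modified Tyrode's buffer pH 7.3 and rested 30 min at RT. Platelets (2 × 10^8/mL) were stirred at 1,200 rpm at 37°C and stimulated with test compound (1–30 µM). Pretreatment was 5 min at 37°C with PP2 20 µM, PRT-060318 1 µM, AYP1 10 µg/mL or 0.1% DMSO. Read-out was light transmission; three independent experiments, mean + SD.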
# [2] = molecular target: podoplanin–CLEC-2 interaction (Homo sapiens, UniProt Q9P126); assay: ALPHA screen podoplanin–CLEC-2 interaction assay; format: binding
# Sequence of podoplanin–CLEC-2 interaction (Q9P126 55-229): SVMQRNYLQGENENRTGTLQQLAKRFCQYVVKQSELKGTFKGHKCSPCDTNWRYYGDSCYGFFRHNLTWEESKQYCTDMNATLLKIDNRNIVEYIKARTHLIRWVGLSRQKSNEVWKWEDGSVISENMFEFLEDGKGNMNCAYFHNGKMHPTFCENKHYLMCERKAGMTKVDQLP
# In short: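 Biotinylated human podoplanin–rabbit Fc (50 nM) plus human CLEC-2 extracellular domain (Ser55–Pro229)–6xHis (250 nM), both expressed in HEK293T and purified, incubated with test compound (vehicle 0.1% v/v DMSO) 30 min at 4°C. Then 40 µg/mL streptavidin donor beads, 30 min at RT in the dark, then 40 µg/mL nickel acceptor beads, 60 min at RT in the dark. ALPHA signal read; false positives excluded by TruHits counter-screen; IC50 from concentration series.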
# [3] = system: Syk Y525/526; assay: Phospho-specific immunoblot of platelet lysates, Syk; format: cell-based, human; conditions: katacine 10 µM, rhodocytin 100 nM; 5 min; 9 µM eptifibatide
# [4] = system: LAT Y200; assay: Phospho-specific immunoblot of platelet lysates, LAT; format: cell-based, human; conditions: katacine 10 µM, rhodocytin 100 nM; 5 min; 9 µM eptifibatide
# [5] = system: CLEC-2; assay: Immunoprecipitation of CLEC-2 and 4G10 western blot; format: cell-based, human; conditions: katacine 10 µM, rhodocytin 100 nM
# In short: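 Platelets (4 × 10^8/mL, 9 µM eptifibatide) were stimulated 5 min at 37°C, stirring at 1,200 rpm, with test compound, rhodocytin or vehicle. Lysis was in NP-40 buffer with protease inhibitors and orthovanadate, pH 7.5. Lysates were precleared on Sepharose, then incubated 30 min with 2 µg anti-CLEC-2 antibody AYP1 and captured for 60 min. Immunoprecipitates were blotted with 4G10; signal was expressed as fold over vehicle.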
# [6] = system: FcR γ-chain; assay: FcR γ-chain phosphorylation, western blot of whole cell lysate; format: cell-based, human; conditions: katacine 10 µM, CRP 3 µg/mL
# [7] = system: mouse washed platelets; assay: Mouse platelet aggregation; format: cell-based; conditions: katacine 10 µM; 2x10^8 platelets/mL
# [8] = system: mouse platelet lysates; assay: Protein tyrosine phosphorylation in mouse platelet lysates; format: cell-based; conditions: katacine 10 µM; 4x10^8 platelets/mL
smiles,measurement,setting,value
"CC(C)(C)n1nc(-c2ccc(Cl)cc2)c2c(N)ncnc21 [PP2, reference compound]",effect on platelet aggregation induced by 10 µM katacine,[1],completely blocked
"Cc1cccc(Nc2nc(N[C@@H]3CCCC[C@@H]3N)ncc2C(N)=O)c1 [PRT-060318, reference compound]",effect on platelet aggregation induced by 10 µM katacine,[1],completely blocked
"Oc1cc(O)c2c(c1)O[C@H](c1cc(O)c(O)c(O)c1)[C@H](O)[C@H]2c1c(O)cc(O)c2c1O[C@H](c1cc(O)c(O)c(O)c1)[C@H](O)[C@H]2c1c(O)cc(O)c2c1O[C@H](c1cc(O)c(O)c(O)c1)[C@H](O)C2 [katacine, Katacine]",IC50,[2],2700 nM
same,"platelet aggregation, concentration–response",[1]; at 5 μM and below,no response
same,"platelet aggregation, concentration–response",[1]; at 10 and 30 μM,maximal aggregation
same,platelet aggregation,"[1]; katacine 10 µM, washed platelets 2 × 10^8/mL",77.7 ± 9%
same,increase in phosphorylation of Syk Y525/526 relative to vehicle,[3],4.5 ± 0.9 fold
same,increase in phosphorylation of LAT Y200 relative to vehicle,[4],18.8 ± 5.9 fold
same,increase in phosphorylation levels of CLEC-2 relative to vehicle,[5],6.6 ± 4.6 fold
same,phosphorylation of FcR γ-chain,[6],did not stimulate an increase
same,platelet aggregation in mouse platelets,[7],did not observe platelet aggregation
same,protein tyrosine phosphorylation in mouse platelets,[8],did not observe
"O=C(O)c1cc(O)c2c(c1)[C@H]([C@H]1c3cc(C(=O)O)cc(O)c3C(=O)c3c(O[C@@H]4O[C@H](CO)[C@@H](O)[C@H](O)[C@H]4O)cccc31)c1cccc(O[C@@H]3O[C@H](CO)[C@@H](O)[C@H](O)[C@H]3O)c1C2=O [sennoside A, Sennoside A]",IC50,[2],1300 nM
same,effect on platelet aggregation,"[1]; 10 and 30 µM, data not shown",no effect
same,effect on the platelet aggregation response to rhodocytin,"[1]; 10 and 30 µM, rhodocytin 100 nM, data not shown",no effect
